# Screens as filed in PubChem BioAssay.
# IMP-1 inh-1 – blocks Pseudomonas aeruginosa IMP-1 metallo-beta-lactamase | purified IMP-1, nitrocefin hydrolysis, epi-absorbance fluorescence | inhibition, % at 5.6 µM | 290,000 tested, 0.45% active;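 active = inhibition above the mean plus 3 SD of all compounds in the same screening run, cut at about 4.5% in these data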;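 note: 0% = IMP-1 with DMSO and 100% = DMSO wells lacking enzyme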
#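 System: purified IMP-1; amount: IMP-1 0.2 nM before substrate addition; compound: single dose, 5.6 µM; times: 25 °C, 15 min preincubation, 25 min reaction; signal: Epi-absorbance via hydrolysed-nitrocefin quenching of white-plate fluorescence, 480/530 nm, EDTA stop; benchmarks: DMSO with and without IMP-1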
# VIM-2 inh – blocks Pseudomonas aeruginosa VIM-2 metallo-beta-lactamase | inhibition, % at 5.6 µM | AID 1527 | purified VIM-2, nitrocefin hydrolysis, epi-absorbance fluorescence | 290,000 tested, 0.89% active;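 active = inhibition above the mean of all tested compounds plus 3 SD, cutoff set per screening run, cut at about 7.5% in these data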;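 note: red hydrolysis product quenches plate fluorescence so inhibitors raise well fluorescence; 0% = enzyme with DMSO and 100% = DMSO without enzyme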
# DNA FID counter – counter-screen for HCV NS3 helicase inhibitors: DNA intercalator displacement. 290,000 tested, 0.17% active. DNA fluorescent intercalator displacement, fluorescence. inhibition, % at 7.9 µM; in the data active = inhibition above about 37%;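 note: 0% = vehicle and 100% = reference compound; higher means more ethidium bromide displaced from hairpin DNA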
# RAD54 branch – RAD54 (human) branch migration inhibition; Q92698; RAD54 Holliday junction branch migration, FAM/BHQ fluorescence; inhibition, % at 10.4 µM; 360,000 tested, 0.14% active; AID 602329;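 active = mean normalized replicate activity at least 40 and at least half of replicates scoring 40 or more; inconclusive = only one of the two criteria met; inactive = mean below 40 and under half of replicates reaching 40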;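 note: 0% = median of neutral control wells and 100% = median of positive control wells; inhibitors cause a drop in the FAM fluorescence signal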
# PvdQ acylase – P. aeruginosa PvdQ acylase inhibition; inhibition, % at 10 µM; 340,000 tested, 0.063% active; purified PvdQ acylase, fluorescence plate reader; in the data active = inhibition above about 30%, passing the limit was not always enough; inconclusive = no clear call, values can overlap the other calls;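 note: 0% = vehicle neutral wells and 100% = reference inhibitor wells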
# IMP-1 inh-2 – blocks IMP-1 metallo-beta-lactamase in VIM-2 selectivity screen | shares compounds with VIM-2 inh | inhibition, % at 5.6 µM | 1,300 tested, under 10 active | AID 1856 | purified IMP-1, nitrocefin hydrolysis, epi-absorbance fluorescence; call rule not given here;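 note: 0% = enzyme with vehicle and 100% = vehicle without enzyme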
# VIM-2 FRET inh – counter-screen for VIM-2 inhibitors: epi-absorbance artifacts via FRET; inhibition, % at 5.6 µM; purified VIM-2, CCF2 FRET substrate hydrolysis; 1,300 tested, 23% active; shares compounds with VIM-2 inh; AID 1857;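 active = inhibition above the mean of all tested compounds plus 3 SD, cut at about 19% in these data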;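 note: 0% = VIM-2 plus DMSO and 100% = no enzyme wells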
# TEM-1 counter – blocks E. coli TEM-1 beta-lactamase in VIM-2 selectivity screen; shares compounds with VIM-2 inh; Purified TEM-1, nitrocefin hydrolysis, epi-absorbance fluorescence; inhibition, % at 5.6 µM; 1,300 tested, 3% active;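 active = inhibition above that campaign's mean inhibition plus 3 SD, cut at about 0.46% in these data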;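 note: 0% = TEM-1 with DMSO and 100% = TEM-1 with 100 µM potassium clavulanate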
# Target sequence (P62593 whole entry, looked up): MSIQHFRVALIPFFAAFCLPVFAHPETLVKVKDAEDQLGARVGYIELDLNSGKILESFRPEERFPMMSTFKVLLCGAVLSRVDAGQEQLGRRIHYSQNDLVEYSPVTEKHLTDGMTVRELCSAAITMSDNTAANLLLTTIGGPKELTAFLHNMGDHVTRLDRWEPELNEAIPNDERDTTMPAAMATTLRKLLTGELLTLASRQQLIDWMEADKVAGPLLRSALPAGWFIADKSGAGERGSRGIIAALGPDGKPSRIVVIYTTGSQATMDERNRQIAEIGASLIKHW
# VIM-2 confirm 2 – confirmation of P. aeruginosa VIM-2 metallo-beta-lactamase inhibitors; shares compounds with VIM-2 inh; purified VIM-2, nitrocefin hydrolysis, epi-absorbance; inhibition, % at 5.6 µM; 1,300 tested, 96% active;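 active = inhibition of the VIM-2 beta-lactamase enzyme above about 11% from the earlier first-round screen, limit read from the data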;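 note: 0% = VIM-2 with DMSO and 100% = buffer wells without enzyme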
# Numbers without * were called inactive; ? = inconclusive; nt = not tested or not shown. Only some compounds are listed: those with a hit (about 1% of all), similar ones and a draw of the others.
SMILES,IMP-1 inh-1,VIM-2 inh,DNA FID counter,RAD54 branch,PvdQ acylase,IMP-1 inh-2,VIM-2 FRET inh,TEM-1 counter,VIM-2 confirm 2
COc1cccc(CNc2nc3cc(-c4ccc(OC)c(OC)c4)sc3c(=O)n2C)c1,nt,nt,nt,-3,nt,nt,nt,nt,nt
CCC1CCCCN1C(=O)c1cc2c(=O)n3cccc(C)c3nc2s1 (stereo not given),-1,15*,-22,4,-9,-3,-2,-6,21*
CN(C)S(=O)(=O)c1cccc(NC(=S)NN=C(Cc2ccccc2)Cc2ccccc2)c1,-4,15*,-4,nt,-4,-4,1,-8,4
CO[C@@H]1CN(C)C(=O)c2ccc(NC(=O)Nc3cccc(F)c3)cc2OC[C@@H](C)NC[C@@H]1C,nt,nt,nt,-7,nt,nt,nt,nt,nt
CCCC(=O)Nc1nnc(SCC(=O)NCc2ccco2)s1,-4,3,1,7,-1,nt,nt,nt,nt
CO[C@@H]1CN(C)C(=O)c2cc(NC(=O)Nc3ccccc3)ccc2OC[C@@H](C)N(CC2CC2)C[C@@H]1C,nt,nt,nt,-7,nt,nt,nt,nt,nt
Cc1nn2c(-c3ccc(F)cc3)ccnc2c1Cl,-2,59*,-11,-10,-5,-3,-4,-5,70*
CCc1cc(=O)oc2c(C)c(OCC(=O)N3CCC[C@@H]3C(=O)O)ccc12,-2,23*,-7,-5,2,-3,39*,-7,29*
CC(C)c1ccccc1NC(=O)COC(=O)CCN1C(=O)/C(=C\C=C\c2ccccc2)SC1=S,-1,-6,-3,nt,-16,nt,nt,nt,nt
Cc1c(OC(C)C(=O)NCc2ccncc2)ccc2c3c(c(=O)oc12)CCCC3 (stereo not given),-2,51*,-34,5,-17,-3,17,-11,62*
CN1CCN(c2ccc(NC(=O)c3ccc4c(c3)OCO4)cc2)CC1,-4,18*,7,5,-15,-4,0,-7,31*
CCN1CCN(C(=O)C2CCC(=O)N(Cc3cccc(C(F)(F)F)c3)C2)CC1 (stereo not given),-1,27*,-1,7,-3,-4,-1,-6,2
CCCN(CCC)CCCNc1ccc2nnc(-c3ccc(F)cc3)n2n1,-3,18*,34,18,8,-3,0,-6,22*
C#Cc1ccc([C@@H]2C=C(C(=O)Nc3ccccc3)O[C@H](OCc3ccc(CO)cc3)C2)cc1,nt,nt,nt,3,nt,nt,nt,nt,nt
CCc1c(C)nc2ncnn2c1NCCc1ccc(OC)c(OC)c1,-1,34*,-10,4,-7,-2,-2,-4,55*
Cc1ccc(-n2nc3c(N4CCC(C(=O)NCCc5ccccc5C)CC4)nnc(C)c3c2C)cc1,-3,-1,37*,3,5,nt,nt,nt,nt
O=C1Nc2cc(C(=O)NCCCN3CCCC3)ccc2S/C1=C/c1ccccc1F,-3,33*,27,10,2,-3,54*,-7,38*
Cn1cc(C=O)c2cc(F)ccc21,1,1,1,nt,-15,nt,nt,nt,nt
Cc1ccc2occ(/C=N/NC(=O)c3ccc(Cl)cc3)c(=O)c2c1,0,-4,-7,8,-6,nt,nt,nt,nt
Cc1ccc(-n2ncc(C(=O)Nc3cc(Cl)cc(Cl)c3)c2C2CCNCC2)cc1C,-3,1,43*,5,-10,nt,nt,nt,nt
O=C(O)c1cccc(NC(=S)N/N=C/c2ccccn2)c1,-4,-1,-8,nt,-6,nt,nt,nt,nt
CCN(CCN(C)C)C(=O)c1ccc2c(c1NCCO)C(=O)c1ccccc1C2=O,-1,14*,33,nt,-8,-3,2,-9,23*
Cc1cccn2c(=O)c3cc(C(=O)NCCCN4CCCC4=O)n(C)c3nc12,-1,17*,-26,13,-9,-2,-8,1.2*,26*
CC(C)(C)C(=O)Nc1nnc(CSCc2ccccc2F)s1,-4,26*,-12,2,-16,-3,65*,-5,48*
COc1ccc(Nc2nc(N3CCCC3)c3ccccc3n2)cc1,-3,19*,15,nt,-9,-2,-7,-4,35*
SMILES,IMP-1 inh-1,VIM-2 inh,DNA FID counter,RAD54 branch,PvdQ acylase,IMP-1 inh-2,VIM-2 FRET inh,TEM-1 counter,VIM-2 confirm 2
C[C@H]1CN([C@@H](C)CO)C(=O)c2cc(-c3cccc(F)c3)cnc2O[C@H]1CN(C)C,nt,nt,nt,6,nt,nt,nt,nt,nt
CCCCN(CC)CCCNC(=O)c1cc2c(=O)n(CC)c3ccccc3c2s1,-2,12*,9,39,2,-2,-1,-6,22*
CO[C@@H]1CN(C)C(=O)c2ccc(NC(=O)Cc3ccccc3)cc2OC[C@H](C)N(CC2CC2)C[C@H]1C,nt,nt,nt,0,nt,nt,nt,nt,nt
CNC(=O)C[C@H]1CC[C@H]2[C@@H](COc3ccc(NC(=O)Nc4ccc(C#N)cc4)cc3C(=O)N2C)O1,nt,nt,nt,8,nt,nt,nt,nt,nt
Cc1ccc(C(C(=O)NC2CCCCC2)N(Cc2ccccc2)C(=O)Cc2c[nH]c3ccccc23)o1 (stereo not given),-4,-3,-30,-2,-19,nt,nt,nt,nt
CN(C)S(=O)(=O)c1cccc(NC(=S)N/N=C/C2CC=CCC2)c1 (stereo not given),-4,71*,-19,nt,-4,-3,83*,-6,76*
CC1CCN(C2=C(NS(=O)(=O)c3ccc(Br)cc3)C(=O)c3ccccc3C2=O)CC1,1,6,-8,7,7,nt,nt,nt,nt
CN(C)C(=O)CSc1nc(-c2ccccc2)nc2c1CCCC2,-1,4,-30,3,-11,nt,nt,nt,nt
COc1ccc(S(=O)(=O)N(C)C[C@@H]2Oc3ccc(NS(=O)(=O)c4ccc(F)cc4)cc3C(=O)N([C@@H](C)CO)C[C@@H]2C)cc1,nt,nt,nt,-8,nt,nt,nt,nt,nt
O=C(O)c1cccc(NC(=S)N/N=C/c2cccc(O)c2)c1,-3,32*,1,nt,-1,-5,28*,-9,16*
O=C(CSc1ccc(-c2cccc([N+](=O)[O-])c2)nn1)N1CCCC1,-2,-1,-2,nt,-15,nt,nt,nt,nt
CCSS(=O)(=O)c1cccc2cccnc12,-2,23*,5,7,-17,-4,-7,-4,29*
O=C(NCC[C@@H]1CC[C@H](NS(=O)(=O)Cc2ccccc2)[C@H](CO)O1)C1CCOCC1,nt,nt,nt,5,nt,nt,nt,nt,nt
O=C(CN1CCOCC1)NCC[C@@H]1CC[C@H](NC(=O)Nc2ccc(F)cc2)[C@@H](CO)O1,nt,nt,nt,7,nt,nt,nt,nt,nt
Cc1oc2ccc(Br)cc2c(=O)c1-c1nn[nH]n1,-3,21*,3,nt,0,-1,41*,4.2*,27*
CC12CCCCC1N(O)C(=O)C(=O)N2O (stereo not given),-1,20*,5,nt,-12,-3,34*,-5,19*
